Measured values published in ChEMBL document CHEMBL1123740, “Potential anti-AIDS drugs. 2',3'-Dideoxycytidine analogues” (1987).

test system: not listed separately; assay: Compound was evaluated for the protective effect against HTLV-III/LAV (HIV) pathogenesis at a concentration of 0.05(uM); format: functional
Procedure, shortened: (§1)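 ATH8 cells (2×10^5) were polybrene-treated, then exposed to HTLV-IIIB (2000 virus particles/cell) for 45 min. They were resuspended in 2 mL IL-2-containing medium with or without compound and incubated at 37 °C in 5% CO2. Viable cells were counted by trypan blue exclusion on days 5–7. % protection compared infected treated, infected untreated, and uninfected cells.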

| Structure (SMILES) | Protective effect |
| --- | --- |
| Nc1nc(=O)n([C@@H]2CC[C@H](CO)O2)cc1F | 5% |
| Nc1ccn([C@H]2CC[C@@H](CO)O2)c(=O)n1 [ZALCITABINE] | 18% |

test system: not listed separately; assay: Compound was evaluated for the protective effect against HTLV-III/LAV (HIV) pathogenesis at a concentration of 200(uM); format: functional; procedure, shortened: as §1

| Structure (SMILES) | Protective effect |
| --- | --- |
| Nc1ncnc2c1ncn2[C@H]1CC[C@@H](CO)O1 | 100% |
| Nc1ncnc2c1ncn2C1CCC(COP(=O)([O-])[O-])O1.[Na+].[Na+] (stereo unspecified) | 100% |
| Cc1cn(C2CCC(COP(=O)([O-])[O-])O2)c(=O)[nH]c1=O.[Na+].[Na+] (stereo unspecified) | 15% |

test system: not listed separately; assay: Compound was evaluated for the protective effect against HTLV-III/LAV (HIV) pathogenesis at a concentration of 10(uM); format: functional; procedure, shortened: as §1

| Structure (SMILES) | Protective effect |
| --- | --- |
| Nc1ncnc2c1ncn2[C@H]1CC[C@@H](CO)O1 | 100% |
| Nc1ncnc2c1ncn2C1CCC(COP(=O)([O-])[O-])O1.[Na+].[Na+] (stereo unspecified) | 100% |
| Cc1cn(C2CCC(COP(=O)([O-])[O-])O2)c(=O)[nH]c1=O.[Na+].[Na+] (stereo unspecified) | 7% |

test system: not listed separately; assay: Compound was evaluated for the protective effect against HTLV-III/LAV (HIV) pathogenesis at a concentration of 1(uM); format: functional; procedure, shortened: as §1

| Structure (SMILES) | Protective effect |
| --- | --- |
| Nc1ncnc2c1ncn2[C@H]1CC[C@@H](CO)O1 | 42% |
| Nc1ncnc2c1ncn2C1CCC(COP(=O)([O-])[O-])O1.[Na+].[Na+] (stereo unspecified) | 25% |

test system: not listed separately; assay: Compound was evaluated for the protective effect against HTLV-III/LAV (HIV) pathogenesis at a concentration of 100(uM); format: functional; procedure, shortened: as §1

| Structure (SMILES) | Protective effect |
| --- | --- |
| Nc1ncnc2c1ncn2[C@H]1CC[C@@H](CO)O1 | 100% |
| Nc1ncnc2c1ncn2C1CCC(COP(=O)([O-])[O-])O1.[Na+].[Na+] (stereo unspecified) | 100% |

test system: ATH-8 cell line; assay: Compound was evaluated for cytotoxicity by HIV cytopathic effect assay performed with ATH8 cells at a concentration of 10(uM); format: functional, Homo sapiens
Procedure, shortened: (§2)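 Uninfected control ATH8 cells (2×10^5) were polybrene-treated and cultured in 2 mL IL-2-containing medium with or without compound at 37 °C in 5% CO2. Viable cells were counted by trypan blue exclusion on a hemocytometer at days 5–7. % cytotoxicity = 100 × [1 − (viable cells with nucleoside ÷ viable cells cultured alone)].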

| Structure (SMILES) | Cytotoxicity |
| --- | --- |
| Nc1ncnc2c1ncn2[C@H]1CC[C@@H](CO)O1 | 0% |
| Nc1ncnc2c1ncn2C1CCC(COP(=O)([O-])[O-])O1.[Na+].[Na+] (stereo unspecified) | 6% |
| Cc1cn(C2CCC(COP(=O)([O-])[O-])O2)c(=O)[nH]c1=O.[Na+].[Na+] (stereo unspecified) | 9% |

test system: ATH-8 cell line; assay: Compound was evaluated for cytotoxicity by HIV cytopathic effect assay performed with ATH8 cells at a concentration of 100(uM); format: functional, Homo sapiens; procedure, shortened: as §2

| Structure (SMILES) | Cytotoxicity |
| --- | --- |
| Nc1ncnc2c1ncn2[C@H]1CC[C@@H](CO)O1 | 0% |
| Nc1ncnc2c1ncn2C1CCC(COP(=O)([O-])[O-])O1.[Na+].[Na+] (stereo unspecified) | 0% |

test system: ATH-8 cell line; assay: Compound was evaluated for cytotoxicity by HIV cytopathic effect assay performed with ATH8 cells at a concentration of 1(uM); format: functional, Homo sapiens; procedure, shortened: as §2

| Structure (SMILES) | Cytotoxicity |
| --- | --- |
| Nc1ncnc2c1ncn2[C@H]1CC[C@@H](CO)O1 | 0% |
| Nc1ncnc2c1ncn2C1CCC(COP(=O)([O-])[O-])O1.[Na+].[Na+] (stereo unspecified) | 2% |

test system: not listed separately; assay: Compound was evaluated for the protective effect against HTLV-III/LAV (HIV) pathogenesis at a concentration of 50(uM); format: functional; procedure, shortened: as §1

| Structure (SMILES) | Protective effect |
| --- | --- |
| Nc1ncnc2c1ncn2[C@H]1CC[C@@H](CO)O1 | 100% |
| Nc1ncnc2c1ncn2C1CCC(COP(=O)([O-])[O-])O1.[Na+].[Na+] (stereo unspecified) | 83% |
| Nc1nc(=O)n([C@@H]2CC[C@H](CO)O2)cc1F | 88% |
| Nc1ccn([C@H]2CC[C@@H](CO)O2)c(=O)n1 [ZALCITABINE] | 77% |
| Cc1cn(C2CCC(COP(=O)([O-])[O-])O2)c(=O)[nH]c1=O.[Na+].[Na+] (stereo unspecified) | 18% |

test system: ATH-8 cell line; assay: Compound was evaluated for cytotoxicity by HIV cytopathic effect assay performed with ATH8 cells at a concentration of 50(uM); format: functional, Homo sapiens; procedure, shortened: as §2

| Structure (SMILES) | Cytotoxicity |
| --- | --- |
| Nc1ncnc2c1ncn2[C@H]1CC[C@@H](CO)O1 | 0% |
| Nc1ncnc2c1ncn2C1CCC(COP(=O)([O-])[O-])O1.[Na+].[Na+] (stereo unspecified) | 4% |
| Nc1nc(=O)n([C@@H]2CC[C@H](CO)O2)cc1F | 9% |
| Nc1ccn([C@H]2CC[C@@H](CO)O2)c(=O)n1 [ZALCITABINE] | 30% |
| Cc1cn(C2CCC(COP(=O)([O-])[O-])O2)c(=O)[nH]c1=O.[Na+].[Na+] (stereo unspecified) | 9% |

test system: not listed separately; assay: Compound was evaluated for the protective effect against HTLV-III/LAV (HIV) pathogenesis at a concentration of 0.5(uM); format: functional; procedure, shortened: as §1

| Structure (SMILES) | Protective effect |
| --- | --- |
| Nc1nc(=O)n([C@@H]2CC[C@H](CO)O2)cc1F | 100% |
| Nc1ccn([C@H]2CC[C@@H](CO)O2)c(=O)n1 [ZALCITABINE] | 97% |

test system: ATH-8 cell line; assay: Compound was evaluated for cytotoxicity by HIV cytopathic effect assay performed with ATH8 cells at a concentration of 5(uM); format: functional, Homo sapiens; procedure, shortened: as §2

| Structure (SMILES) | Cytotoxicity |
| --- | --- |
| Nc1ncnc2c1ncn2[C@H]1CC[C@@H](CO)O1 | 6% |
| Nc1ncnc2c1ncn2C1CCC(COP(=O)([O-])[O-])O1.[Na+].[Na+] (stereo unspecified) | 10% |
| Nc1nc(=O)n([C@@H]2CC[C@H](CO)O2)cc1F | 0% |
| Nc1ccn([C@H]2CC[C@@H](CO)O2)c(=O)n1 [ZALCITABINE] | 0% |

test system: ATH-8 cell line; assay: Compound was evaluated for cytotoxicity by HIV cytopathic effect assay performed with ATH8 cells at a concentration of 0.05(uM); format: functional, Homo sapiens; procedure, shortened: as §2

| Structure (SMILES) | Cytotoxicity |
| --- | --- |
| Nc1nc(=O)n([C@@H]2CC[C@H](CO)O2)cc1F | 5% |
| Nc1ccn([C@H]2CC[C@@H](CO)O2)c(=O)n1 [ZALCITABINE] | 0% |

test system: not listed separately; assay: Compound was evaluated for the protective effect against HTLV-III/LAV (HIV) pathogenesis at a concentration of 5(uM); format: functional; procedure, shortened: as §1

| Structure (SMILES) | Protective effect |
| --- | --- |
| Nc1ncnc2c1ncn2[C@H]1CC[C@@H](CO)O1 | 98% |
| Nc1ncnc2c1ncn2C1CCC(COP(=O)([O-])[O-])O1.[Na+].[Na+] (stereo unspecified) | 91% |
| Nc1nc(=O)n([C@@H]2CC[C@H](CO)O2)cc1F | 100% |
| Nc1ccn([C@H]2CC[C@@H](CO)O2)c(=O)n1 [ZALCITABINE] | 100% |

test system: ATH-8 cell line; assay: Compound was evaluated for cytotoxicity by HIV cytopathic effect assay performed with ATH8 cells at a concentration of 0.5(uM); format: functional, Homo sapiens; procedure, shortened: as §2

| Structure (SMILES) | Cytotoxicity |
| --- | --- |
| Nc1nc(=O)n([C@@H]2CC[C@H](CO)O2)cc1F | 0% |
| Nc1ccn([C@H]2CC[C@@H](CO)O2)c(=O)n1 [ZALCITABINE] | 0% |

test system: ATH-8 cell line; assay: Compound was evaluated for cytotoxicity by HIV cytopathic effect assay performed with ATH8 cells at a concentration of 200(uM); format: functional, Homo sapiens; procedure, shortened: as §2

| Structure (SMILES) | Cytotoxicity |
| --- | --- |
| Nc1ncnc2c1ncn2[C@H]1CC[C@@H](CO)O1 | 0% |
| Nc1ncnc2c1ncn2C1CCC(COP(=O)([O-])[O-])O1.[Na+].[Na+] (stereo unspecified) | 5% |
| Cc1cn(C2CCC(COP(=O)([O-])[O-])O2)c(=O)[nH]c1=O.[Na+].[Na+] (stereo unspecified) | 10% |
